Consider 33 molecules from ChEMBL document CHEMBL4834470, “Lathyrane Diterpenoids as Novel hPXR Agonists: Isolation, Structural Modification, and Structure-Activity Relationships” (ACS Med Chem Lett, 2021).

One data set concerns HEK-293T. The data set is described as follows: Cytotoxicity against human HEK293T cells assessed as reduction in cell viability at 10 uM measured after 24 hrs by CCK8 assay. The class given is cell-based. A general note: Formazan colour is commonly taken as a measure of viable cells.
Data set [1] addresses T1, PXR (NR1I2); CYP3A4 promoter reporter (Homo sapiens, UniProt O75469).
T1 sequence (O75469 whole entry): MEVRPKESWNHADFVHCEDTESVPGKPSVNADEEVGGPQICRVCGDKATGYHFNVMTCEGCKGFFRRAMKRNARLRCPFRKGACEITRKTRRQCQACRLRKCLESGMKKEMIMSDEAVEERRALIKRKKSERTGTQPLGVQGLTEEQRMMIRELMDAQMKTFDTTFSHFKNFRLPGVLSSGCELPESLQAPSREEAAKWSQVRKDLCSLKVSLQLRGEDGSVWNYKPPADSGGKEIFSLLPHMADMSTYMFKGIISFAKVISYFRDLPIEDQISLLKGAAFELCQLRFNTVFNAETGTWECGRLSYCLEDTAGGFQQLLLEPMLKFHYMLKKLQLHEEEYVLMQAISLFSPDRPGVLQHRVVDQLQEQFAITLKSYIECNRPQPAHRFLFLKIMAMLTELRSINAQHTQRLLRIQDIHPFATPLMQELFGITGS
The experiment in a line: Agonist activity at human PXR transfected in human HEK293T cells co-transfected with CYP3A4-Luc plasmid at 10 uM incubated for 24 hrs by dual-luciferase reporter gene assay relative to control.

Data set [2] has as its target T2, Nuclear receptor subfamily 1 group I member 2 (Homo sapiens, UniProt O75469).
T2 sequence (O75469 whole entry): T1 sequence (O75469 whole entry)
The experiment in a line: Agonist activity at PXR in human HepaRG cells assessed as upregulation of CYP2B6 mRNA expression at 10 uM by RT-qPCR analysis. The data set is classed as cell-based. In short, it runs like this:
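HepaRG cells exposed to test agents at 10 μM, with rifampicin (10 μM) as reference agonist. CYP2B6 mRNA quantified by RT-qPCR, normalized to β-ACTIN housekeeping gene. Mean ± SD, n = 3.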

For the molecule `C=C1CC[C@H]2[C@@H](/C=C(\C)C(=O)[C@@]3(O)C[C@H](C)[C@H](O)[C@@H]3[C@H]1O)C2(C)C`, in the data set with HEK-293T, the Activity entry is on record as “Non-Toxic”.

Turning to `C=C1[C@H](O)C[C@H]2[C@@H](/C=C(\C)C(=O)[C@@]3(OC(C)=O)C[C@H](C)[C@H](OC(=O)c4ccccc4)[C@@H]3[C@H]1OC(C)=O)C2(C)C`, in the data set on HEK-293T, the Activity result is reported as “Non-Toxic”.

With `C=C1CC[C@H]2[C@@H](/C=C(\C)C(=O)[C@@]3(OC(C)=O)C[C@H](C)[C@H](OC(=O)/C=C/c4ccccc4)[C@@H]3[C@H]1O)C2(C)C`, the Activity entry with HEK-293T is “Toxic”.

`C=C1C(=O)C[C@H]2[C@@H](/C=C(\C)C(=O)[C@@]3(OC(C)=O)C[C@H](C)[C@H](OC(=O)c4ccccc4)[C@@H]3[C@H]1OC(C)=O)C2(C)C`: the Activity entry with HEK-293T is “Toxic”.

Consider `C=C1CC[C@H](C(C)(C)O)/C=C/C(C)=C\[C@@]2(O)C[C@H](C)[C@H](OC(=O)c3ccccc3)[C@@H]2[C@H]1OC(C)=O`, for which the Activity entry with HEK-293T was “Non-Toxic”.

As for `C=C1CC[C@H]2[C@@H](/C=C(\C)C(=O)[C@@]3(OC(C)=O)C[C@H](C)[C@H](O)[C@@H]3[C@H]1OC(=O)/C=C/c1ccccc1)C2(C)C`, the Activity entry in the data set on HEK-293T is on record as “Toxic”.

Take `C=C1[C@H](OC(C)=O)C[C@H]2[C@@H](/C=C(\C)C(=O)[C@@]3(O)C[C@H](C)[C@H](OC(C)=O)[C@@H]3[C@H]1OC(C)=O)C2(C)C`: the Activity result in the data set with HEK-293T was “Non-Toxic”.

In the case of `CC(=O)O[C@]12C[C@H](C)[C@H](OC(=O)c3ccccc3)[C@@H]1/C=C(\CO)C(=O)C[C@H]1[C@@H](/C=C(\C)C2=O)C1(C)C`, the Activity entry with HEK-293T is “Non-Toxic”.

Regarding `C=C1CC[C@H]2[C@@H](C[C@@H](C)C(=O)[C@@]3(OC(C)=O)C[C@H](C)[C@H](OC(=O)c4ccccc4)[C@@H]3[C@H]1OC(C)=O)C2(C)C`, the Activity result in the data set with HEK-293T is reported as “Non-Toxic”.

As for `CC(=O)OC/C1=C/C[C@H]2[C@@H](/C=C(\C)C(=O)[C@@]3(OC(C)=O)C[C@H](C)[C@H](OC(=O)c4ccccc4)[C@@H]3[C@H]1OC(C)=O)C2(C)C`, the Activity result with HEK-293T is reported as “Non-Toxic”.

As to `C=C1[C@H](OC(=O)c2cccnc2)C[C@H]2[C@@H](/C=C(\C)C(=O)[C@@]3(OC(C)=O)C[C@H](C)[C@H](OC(=O)c4ccccc4)[C@@H]3[C@H]1OC(C)=O)C2(C)C`, in data set [1], the fold induction at 24 h, 10 µM amounted to 6.9. Besides, the Activity entry in data set [2] was “Active”; in the data set with HEK-293T it was “Non-Toxic”.

In the case of `C=C1[C@H](OC(=O)c2ccco2)C[C@H]2[C@@H](/C=C(\C)C(=O)[C@@]3(O)C[C@H](C)[C@H](O)[C@@H]3[C@H]1O)C2(C)C`, in the data set on HEK-293T, the Activity entry was “Non-Toxic”.

Consider `C=C1CC[C@H]2[C@@H]([C@@H]3O[C@]4(C=C3C)C[C@H](C)[C@H](OC(=O)c3ccccc3)[C@@H]4[C@H]1OC(C)=O)C2(C)C`, for which the Activity result with HEK-293T is reported as “Non-Toxic”.

With `C=C1CC[C@H](C(C)(C)OC)/C=C/C(C)=C\[C@@]2(O)C[C@H](C)[C@H](OC(=O)c3ccccc3)[C@@H]2[C@H]1OC(C)=O`, in the data set on HEK-293T, the Activity entry is given as “Non-Toxic”.

Consider `CC(=O)O[C@@H]1[C@H]2[C@@H](OC(=O)c3ccccc3)[C@@H](C)C[C@]2(OC(C)=O)C(=O)/C(C)=C/[C@@H]2[C@H](CC[C@H]1C)C2(C)C`, for which, in data set [1], the fold induction at 24 h, 10 µM turned out to be 4.9. Further, the Activity result with HEK-293T is recorded as “Non-Toxic”.

As to `C=C1[C@H](OC(C)=O)C[C@H]2[C@@H](/C=C(\C)C(=O)[C@@]3(O)C[C@H](C)[C@H](O)[C@@H]3[C@H]1O)C2(C)C`, in the data set on HEK-293T, the Activity entry is “Non-Toxic”.

As to `CC(=O)O[C@]12C[C@H](C)[C@H](OC(=O)c3cccnc3)[C@@H]1[C@H]1O[C@@]1(C)CC[C@H]1[C@@H](/C=C(\C)C2=O)C1(C)C`, the Activity result in the data set on HEK-293T is listed as “Non-Toxic”.

In data set [1], `CC(=O)O[C@H]1[C@@H](C)[C@H](OC(=O)c2ccccc2)C[C@H]2[C@@H](C[C@@H](C)C(=O)[C@@]3(OC(C)=O)C[C@H](C)[C@H](OC(=O)c4ccccc4)[C@H]13)C2(C)C` yielded a fold induction at 24 h, 10 µM of 3.4. Moreover, in the data set with HEK-293T, the Activity result is “Non-Toxic”.

With `C=C(C)[C@@H]1/C=C/C(C)=C\[C@@]2(O)C[C@H](C)[C@H](OC(=O)c3ccccc3)[C@@H]2[C@@H](OC(C)=O)C(=C)CC1`, the Activity entry with HEK-293T is “Non-Toxic”.

Turning to `C=C1CC[C@H]2[C@@H](/C=C(\C)C(=O)[C@@]3(OC(C)=O)C[C@H](C)[C@H](OC(=O)/C=C/c4ccccc4)[C@@H]3[C@H]1OC(C)=O)C2(C)C`, in the data set with HEK-293T, the Activity entry is reported as “Non-Toxic”.

Turning to `C=C1CC[C@H]2[C@@H](/C=C(\C)C(=O)[C@@]3(O)C[C@H](C)[C@H](O)[C@@H]3C1=O)C2(C)C`, the Activity result in the data set with HEK-293T is “Toxic”.

With `C=C1[C@H](OC(=O)c2ccccc2)C[C@H]2[C@@H]([C@H]3O[C@]3(C)C(=O)[C@@]3(OC(C)=O)C[C@H](C)[C@H](OC(=O)c4ccccc4)[C@@H]3[C@H]1OC(C)=O)C2(C)C`, the Activity result in the data set with HEK-293T was “Non-Toxic”.

For `C=C1[C@H](OC(=O)c2ccccc2)C[C@H]2[C@@H](/C=C(\C)C(=O)[C@@]3(OC(C)=O)C[C@H](C)[C@H](OC(=O)c4ccccc4)[C@@H]3[C@H]1OC(C)=O)C2(C)C`, the Activity entry in the data set with HEK-293T was “Non-Toxic”.

`C=C1[C@H](OC(=O)c2ccccc2)C[C@H]2[C@@H](/C=C(\C)C(=O)[C@@]3(O)C[C@H](C)[C@H](O)[C@@H]3[C@H]1OC(=O)c1ccccc1)C2(C)C`: the Activity result in the data set on HEK-293T is given as “Non-Toxic”.

On to `C=C1[C@H](OC(=O)c2ccccc2)C[C@H]2[C@@H](/C=C(\C)[C@H](OC(C)=O)[C@@]3(O)C[C@H](C)[C@H](OC(=O)c4ccccc4)[C@@H]3[C@H]1OC(C)=O)C2(C)C`, for which the Activity result in the data set on HEK-293T is reported as “Non-Toxic”.

Take `C=C1CC[C@H]2[C@@H](/C=C(\C)C(=O)[C@@]3(OC(C)=O)C[C@H](C)[C@H](OC(=O)c4cccnc4)[C@@H]3[C@H]1OC(C)=O)C2(C)C`: in the data set with HEK-293T, the Activity entry was “Non-Toxic”.

Consider `CC(=O)OC/C1=C/C[C@H]2[C@@H](/C=C(\C)C(=O)[C@@]3(O)C[C@H](C)[C@H](OC(C)=O)[C@@H]3[C@H]1OC(C)=O)C2(C)C`, for which, in the data set with HEK-293T, the Activity result was “Non-Toxic”.

Turning to `CC(=O)O[C@@H]1[C@H]2[C@@H](OC(=O)c3ccccc3)[C@@H](C)C[C@]2(OC(C)=O)C(=O)[C@@]2(C)O[C@@H]2[C@@H]2[C@H](C[C@@H](OC(=O)c3ccccc3)[C@]13CO3)C2(C)C`, the Activity entry in the data set with HEK-293T is given as “Non-Toxic”.

For `C=C1[C@H](OC(=O)c2ccccc2)C[C@H]2[C@@H](/C=C(\C)C(=O)[C@@]3(O)C[C@H](C)[C@H](OC(=O)c4ccccc4)[C@@H]3[C@H]1OC(C)=O)C2(C)C`, the Activity result with HEK-293T is “Non-Toxic”.

`C=C1[C@H](OC(=O)c2cccs2)C[C@H]2[C@@H](/C=C(\C)C(=O)[C@@]3(O)C[C@H](C)[C@H](O)[C@@H]3[C@H]1O)C2(C)C`: the Activity result in the data set on HEK-293T was “Non-Toxic”.

Regarding `C/C1=C\[C@@H]2[C@H](CC(=O)/C(COC(=O)c3ccccc3)=C/[C@H]3[C@@H](O)[C@@H](C)C[C@]3(O)C1=O)C2(C)C`, the Activity entry in the data set with HEK-293T is reported as “Non-Toxic”.

For `C=C1[C@H](O)C[C@H]2[C@@H](/C=C(\C)C(=O)[C@@]3(O)C[C@H](C)[C@H](O)[C@@H]3[C@H]1O)C2(C)C`, in the data set with HEK-293T, the Activity result is given as “Non-Toxic”.

As for `C=C1CC[C@H]2[C@@H](/C=C(\C)C(=O)[C@@]3(OC(C)=O)C[C@H](C)[C@H](OC(=O)c4ccccc4)[C@@H]3[C@H]1OC(C)=O)C2(C)C`, the Activity entry in the data set on HEK-293T was “Non-Toxic”.

One may read the fold induction as the ratio of treated to control signal. A low value points to a weak induction.
